Results on 3 substances are retold here after article PMC8892090 (Bioactive Materials, 2021).

Data set [1] is described as follows: Circular dichroism spectroscopy. Format: physicochemical. The following applies: 10 μM, deionized water, room temperature (Fig. 2c). The gist of the method: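 Samples at 10 μM were scanned on a CD spectrometer at room temperature. Scan speed was 1200 nm min⁻¹ at 1 nm resolution, and the solution background was subtracted to correct spectra. Three independent repeats.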
A general note: Circular dichroism is widely used to follow secondary structure.

The subject of data set [2] is 786-O cells. In words: In vitro photostability under NIR laser irradiation. In kind it is cell-based. The conditions noted are these: for photobleaching of Cy: 20 μM, co-incubated with 786-O cells 4 h at 37 °C, NIR laser irradiation for 40 min (up to 3.60 kJ/cm^2), IVIS. The essentials: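 786-O cells were seeded at 5 × 10³ per well and allowed to adhere overnight. They were incubated with test compound (20 μM) for 4 h at 37 °C to allow self-assembly. Cells were then irradiated with a near-infrared laser, with fluorescence recorded at 0–40 min in 5 min steps. Three independent repeats.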

The subject of data set [3] is 786-O cells. The experiment in a line: Cytotoxicity assay. The conditions noted are these: 24 h, series of concentrations, DMSO less than 1% (Fig. 3j). Format: cell-based. The essentials: (§1)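 Cells were seeded at 5 × 10³ per well in 96-well plates and allowed to adhere overnight. Test compound was serially diluted from a concentrated DMSO stock, keeping final DMSO below 1%, and incubated 24 h. Viability (%) = (As − Ab)/(Ac − Ab) × 100, using sample, blank and control wells. Three independent repeats.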

In the next data set the test system is HepG2 cells. The experiment in a line: Cytotoxicity assay. In kind it is cell-based. The following applies: 24 h, series of concentrations, DMSO less than 1%, mean ± SD n = 3 (Fig. S16). The gist of the method: as §1
In data set [4] the test system is 786-O (Renal Cell Carcinoma, RCC) xenograft mice. The experiment in a line: In vivo fluorescence imaging and biodistribution, 786-O xenograft. The gist of the method: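 Mice received 5 × 10⁶ 786-O cells in PBS subcutaneously in the right hind. At tumour volumes of about 200 mm³, test compound (200 μM, 200 μL) was given intravenously. Whole-body NIR fluorescence was imaged on a Maestro IVIS at 1, 2, 4, 8, 12, 24, 48 and 72 h. Tumour, heart, liver, spleen, lung and kidney were imaged ex vivo at 24 h, and tumour tissue was examined by Bio-TEM. n = 3.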

Another data set has as its target T1, MMP-2 (Homo sapiens, UniProt P08253).
T1 sequence (P08253 110-660): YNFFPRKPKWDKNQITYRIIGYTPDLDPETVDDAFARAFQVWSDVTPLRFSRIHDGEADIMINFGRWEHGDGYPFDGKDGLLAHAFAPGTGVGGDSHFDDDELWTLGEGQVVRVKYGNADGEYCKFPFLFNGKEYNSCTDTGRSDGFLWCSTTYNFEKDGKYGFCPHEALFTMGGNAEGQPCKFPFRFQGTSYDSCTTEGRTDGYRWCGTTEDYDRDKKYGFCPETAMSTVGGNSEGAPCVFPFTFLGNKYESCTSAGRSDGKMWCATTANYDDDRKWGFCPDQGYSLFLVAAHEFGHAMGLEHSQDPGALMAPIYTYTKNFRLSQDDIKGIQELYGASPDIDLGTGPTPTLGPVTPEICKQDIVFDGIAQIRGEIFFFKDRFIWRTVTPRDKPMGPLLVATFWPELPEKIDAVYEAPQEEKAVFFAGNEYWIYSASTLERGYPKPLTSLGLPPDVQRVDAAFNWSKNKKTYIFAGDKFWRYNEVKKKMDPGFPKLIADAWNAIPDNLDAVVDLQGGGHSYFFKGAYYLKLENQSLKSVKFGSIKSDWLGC
In words: MMP-2 enzyme responsiveness. Format: biochemical. The following applies: incubated with MMP-2, new peaks for SSGGPLG and R-M1 (Fig. S7).

The test system of data set [5] is 786-O cells. In words: Cellular imaging. The following applies: 20 μM, 15 min, 37 °C (Fig. 3e, S14). In kind it is cell-based. The essentials:
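Integrin αvβ3-overexpressing 786-O cells were seeded at 2 × 10⁵ cells on confocal dishes and allowed to adhere overnight. They were then exposed to test compound at 20 μM for 15 min. For time-dependent monitoring, cells were washed with PBS and the medium replaced. Imaging used a 40× objective, with fluorescence intensity quantified from images. Three independent repeats.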

A further data set deals with healthy mice. In kind it is in vivo. The conditions noted are these: 200 μL, n = 4.
A short description of data set [6]: Critical aggregation concentration with fluorescence probe ANS. The following applies: fluorescence probe ANS (Fig. S8). Format: physicochemical.
The nature of data set [7]: ThT and ANS fluorescent probe assay of β-sheet formation. The following applies: compared with M1 and M2 group (Fig. S10). In kind it is physicochemical.
A short description of data set [8]: Transmission electron microscopy of self-assembled nanofibers. The following applies: 50 μM in acetonitrile: H2O = 2:3 mixed solution for 1 week (Fig. 2e, S11). Format: physicochemical. The essentials: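 Samples were dissolved in acetonitrile:H₂O 2:3 and stored 7 d to self-assemble fully. Then 10 μL was placed on carbon-coated copper grids and the excess blotted with filter paper after 5 min before TEM. Three independent repeats.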

[9] abbreviates: 200 μM, 1 d, 7 d and 14 d post-injection.

Consider SSGGPGLGYLKLVFFGC(Cy)GRGD [M2], for which the “secondary structure by CD spectrum” value in [1] is reported as “random coiled secondary structure”. The “photobleaching of Cy” value with 786-O cells [2] was determined as 81%. In the data set on 786-O cells [3], the “impact on cell viability of 786-O” value is listed as “no impact”. Moreover, in the data set on HepG2 cells, the “impact on cell viability of HepG2” value is on record as “no impact”. Besides, the “course of fluorescence at the tumor site” value in data set [4] (786-O xenograft, intravenous, 200 μM, 200 μL, imaged 1-72 h, n = 3) was “quickly decreased after 4 h and nearly vanished at 72 h”.
As to SSGGPLGYLGKLVFFGC(Cy)GRGD [M1], at MMP-2, the “HPLC peak of intact M1 after incubation with MMP-2” value was “vanished”. The “secondary structure by CD spectrum” value in data set [1] is “random coiled secondary structure”. Besides, in the data set on 786-O cells [2], the “photobleaching of Cy” value stood at 55%. Moreover, in the data set on 786-O cells [2] (same as photobleaching test, M1 against M2), the “decrease of photodegradation rate of Cy versus M2” value is 26%. In addition, the “cellular distribution by confocal imaging” value in the data set on 786-O cells [5] was “distributed on the membrane of 786-O cells”. In addition, the “impact on cell viability of 786-O” value in the data set with 786-O cells [3] is given as “no impact”. Besides, the “impact on cell viability of HepG2” value in the data set on HepG2 cells is “no impact”. Besides, in data set [4] (after administration of M1 200 μM, 200 μL (Fig. 4e)), the “nanofibrous structures on tumor cells (Bio-TEM)” value is “clearly observed”. Also, in data set [4] (intravenous, 200 μM, 200 μL, n = 3), the “fluorescence at the tumor site within 1 h, M1 versus M2” value was “approximately identical fluorescence”. In the data set on healthy mice (setting [9]), the “liver function index (ALT, AST, ALP, TP, ALB, GLOB) versus PBS” value was “no noticeable difference” and the “renal function indicators (BUN, CRE) versus PBS” value is “no noticeable difference”. The “histology (H&E) of major organs versus PBS” value in the data set on healthy mice (intravenous 200 μM, 1 d post-injection) is given as “no histological differences”.
With YLGKLVFFGC(Cy)GRGD [R-M1], in data set [6], the “critical aggregation concentration (CAC) to form nanofibers” value was 4.4 µM. Besides, in data set [7], the “fluorescence intensity of ThT and ANS probes (β-sheet formation)” value was “obviously increased”. Also, the “secondary structure by CD spectrum” value in data set [1] is given as “β-sheet structure”. Moreover, the “diameter of self-assembled nanofibers (TEM)” value in [8] is reported as 13.4 ± 3.1 nm.
